Legend:
[1] = Half life in total cell extract of deoxynucleoside analogue-sensitive mouse L1210 cells by HPLC analysis in presence of snake venom phosphodiesterase; assay type: ADME, cell-based
[2] = Half life in total cell extract of nucleoside analogue-resistant mouse L1210 10K cells by HPLC analysis in presence of snake venom phosphodiesterase; assay type: ADME, cell-based
CCRF-CEM [3] = test: Resistance ratio of IC50 for deoxynucleoside analogue-resistant human CEM/ARAC8C cells to IC50 for deoxynucleoside analogue-sensitive human CCRF-CEM cells; assay type: functional
In short: (§1)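 RR is the 3-day MTT IC50 in the resistant line divided by the IC50 in its sensitive parental line. Significance between IC50s and RRs was tested by Student's t-test.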

L1210 [4] = test: Cytotoxicity against deoxynucleoside analogue-sensitive mouse L1210 cells after 3 days by MTT assay; assay type: functional, cell-based; details: L1210, 72 h
In short: (§2)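 Suspension lines (CCRF-CEM, L1210) grown in RPMI with 10% FBS, L-glutamine and penicillin/streptomycin, added at 10,000 cells/well directly to media holding graded drug concentrations. After 3 days at 37 °C, MTT (100 µg) was added for 2 h and the formazan dissolved in isopropanol/HCl/water for optical density.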

L1210 [5] = test: Resistance ratio of IC50 for deoxynucleoside analogue-resistant mouse L1210 10K cells to IC50 for deoxynucleoside analogue-sensitive mouse L1210 cells; assay type: functional; in short: as §1
L1210 [6] = test: Cytotoxicity against deoxycytidine kinase deficient and nucleoside analogue-resistant mouse L1210 10K cells after 3 days by MTT assay; assay type: functional, cell-based; details: L1210, 72 h; in short: as §2
MCF7 [7] = test: Cytotoxicity against deoxynucleoside analogue-resistant human MCF7 1K cells overexpressing ribonucleotide reductase after 3 days by MTT assay; assay type: functional, cell-based; details: MCF7, 72 h
In short: (§3)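 Adherent lines (Messa in RPMI, MCF7 in DMEM, each with 10% FBS, L-glutamine and penicillin/streptomycin) seeded at 3000 cells/well and left 24 h at 37 °C before drugs were added over a concentration range. After 3 days at 37 °C, MTT (100 µg) was added for 2 h and the formazan dissolved in isopropanol/HCl/water for optical density.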

MCF7 [8] = test: Cytotoxicity against deoxynucleoside analogue-sensitive human MCF7 cells after 3 days by MTT assay; assay type: functional, cell-based; details: MCF7, 72 h; in short: as §3
[9] = Cytotoxicity against deoxycytidine kinase deficient and deoxynucleoside analogue-resistant human MESSA 10K cells after 3 days by MTT assay; assay type: functional, cell-based; details: 72 h; in short: as §3
[10] = Cytotoxicity against nucleoside transporter deficient and deoxynucleoside analogue-resistant human CEM/ARAC8C cells after 3 days by MTT assay; assay type: functional, cell-based; details: 72 h
CCRF-CEM [11] = test: Cytotoxicity against deoxynucleoside analogue-sensitive human CCRF-CEM cells after 3 days by MTT assay; assay type: functional, cell-based; details: 72 h; in short: as §2
[12] = Cytotoxicity against deoxynucleoside analogue-sensitive human MESSA cells after 3 days by MTT assay; assay type: functional, cell-based; details: MES-SA, 72 h; in short: as §3

Cc1cn([C@@H]2O[C@H](COP(=O)([O-])Oc3ccccc3)[C@@H](N=[N+]=[N-])[C@@H]2O)c(=O)[nH]c1=O.[Na+]
half-life [1]: 53 min
half-life [2]: 53 min

Cc1cn([C@H]2C[C@H](O)[C@@H](COP(=O)(O)Oc3ccc([N+](=O)[O-])cc3)O2)c(=O)[nH]c1=O
half-life [1]: 43 min
half-life [2]: 43 min

Nc1ccn([C@@H]2O[C@H](COP(=O)([O-])Oc3ccccc3)[C@@H](O)[C@@H]2O)c(=O)n1.[Na+]
half-life [1]: 276 min
half-life [2]: 276 min

Nc1ccn([C@@H]2O[C@H](CO)[C@@H](O)[C@@H]2O)c(=O)n1 [CYTARABINE]
Ratio IC50 (CCRF-CEM [3]): 100000
IC50 (L1210 [4]): 0.0004 µM
Ratio IC50 (L1210 [5]): 257500
IC50 (L1210 [6]): 103 µM
IC50 (MCF7 [7]): 0.04 µM
IC50 (MCF7 [8]): 0.004 µM
IC50 [9]: 6330 µM
IC50 [10]: 100 µM
IC50 (CCRF-CEM [11]): 0.001 µM
IC50 [12]: 1.7 µM

— ChEMBL document CHEMBL1152537, “Special feature of mixed phosphotriester derivatives of cytarabine” (Bioorg Med Chem, 2009)
